According to ChEMBL document CHEMBL4028892, “Discovery of a 1-Methyl-3,4-dihydronaphthalene-Based Sphingosine-1-Phosphate (S1P) Receptor Agonist Ceralifimod (ONO-4641). A S1P1 and S1P5 Selective Agonist for the Treatment of Autoimmune Diseases” (J Med Chem, 2017):

Tests used:
[1] = species: Homo sapiens; experiment: Selectivity ratio of EC50 for human S1P3 receptor to EC50 for human S1P1 receptor
Method in brief: (§1)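 Fura2 Ca2+ assay in CHO-K1 cells stably expressing human S1P1 or S1P3. Cells were loaded with 5 μM Fura2-AM in Ham's F12 (10% FBS, 20 mM HEPES pH 7.4, 2.5 mM probenecid) for 60 min at 37 °C, then washed. After a 30 s baseline, compound was added (0.1 nM–30 μM final, DMSO), then 100 nM S1P 5 min later. Ratio read every 3 s (ex 340/380, em 500 nm). Increase ratio (%) = B/A×100 against the DMSO-well S1P peak; EC50 taken from the concentration series; mean of ≥2 data points.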

[2] = target: Sphingosine 1-phosphate receptor 3 (Homo sapiens, UniProt Q99500); experiment: Agonist activity at human S1P3 receptor expressed in CHO-K1 cells assessed as increase in S1P-stimulated calcium influx preincubated for 5 mins followed by S1P stimulation measured every 3 secs by fluorescence method; format: cell-based
[3] = target: T1, Sphingosine 1-phosphate receptor 1 (Homo sapiens, UniProt P21453); experiment: Agonist activity at human S1P1 receptor expressed in CHO-K1 cells assessed as increase in S1P-stimulated calcium influx preincubated for 5 mins followed by S1P stimulation measured every 3 secs by fluorescence method; format: functional, cell-based; method in brief: as §1
[4] = test system: Mus musculus; experiment: Decrease in peripheral lymphocyte levels in po dosed BALB/c mouse at 4 hrs by automated hematology analyzer; format: functional
Method in brief: (§2)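 Compound given orally to 6-week-old male BALB/c mice. At 4 or 24 h, blood was taken from the abdominal aorta under ether anaesthesia and lymphocytes counted on an automated haematology analyser. Counts expressed as % of the vehicle-group mean; ED50 is the dose lowering counts to 50%. One experiment, five mice.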

[5] = Protein binding in Lewis rat serum at 50 to 5000 ng/ml after 10 mins by ultracentrifugation method; format: ADME, cell-free; details: read-out: PB
Method in brief: (§3)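 Serum protein binding measured at compound concentrations of 50, 500 and 5,000 ng/mL. Mean of four binding experiments.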

[6] = Protein binding in human serum at 50 to 5000 ng/ml after 10 mins by ultracentrifugation method; format: ADME, cell-free; details: read-out: PB; method in brief: as §3
[7] = Protein binding in cynomolgus monkey serum at 50 to 5000 ng/ml after 10 mins by ultracentrifugation method; format: ADME, cell-free, Macaca fascicularis; details: read-out: PB; method in brief: as §3
[8] = Metabolic stability in human liver microsomes assessed as parent compound remaining after 2 hrs by radio-HPLC method; format: ADME, microsome; details: read-out: Stability
Method in brief: (§4)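 Tritium-labelled compound incubated for 2 h in liver microsomes of each species. Read-out was % of unchanged form remaining; mean of two experiments.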

[9] = Metabolic stability in mouse liver microsomes assessed as parent compound remaining after 2 hrs by radio-HPLC method; format: ADME, microsome; details: read-out: Stability; method in brief: as §4
[10] = Protein binding in Sprague-Dawley rat serum at 50 to 5000 ng/ml after 10 mins by ultracentrifugation method; format: ADME, cell-free; details: read-out: PB; method in brief: as §3
[11] = Metabolic stability in Sprague-Dawley rat liver microsomes assessed as parent compound remaining after 2 hrs by radio-HPLC method; format: ADME, microsome; details: read-out: Stability; method in brief: as §4
[12] = Protein binding in mouse serum at 50 to 5000 ng/ml after 10 mins by ultracentrifugation method; format: ADME, cell-free; details: read-out: PB; method in brief: as §3
[13] = Metabolic stability in cynomolgus monkey liver microsomes assessed as parent compound remaining after 2 hrs by radio-HPLC method; format: ADME, Macaca fascicularis, microsome; details: read-out: Stability; method in brief: as §4
[14] = test system: Mus musculus; experiment: Decrease in peripheral lymphocyte levels in po dosed BALB/c mouse at 24 hrs by automated hematology analyzer; format: functional; method in brief: as §2
[15] = target: T1, Sphingosine 1-phosphate receptor 1; experiment: Agonist activity at human S1P1 receptor expressed in CHO-K1 cells assessed as inhibition of forskolin-stimulated cAMP accumulation after 30 mins by ELISA; format: functional, cell-based
[16] = target: Sphingosine 1-phosphate receptor 5 (Homo sapiens, UniProt Q9H228); experiment: Agonist activity at human S1P5 receptor expressed in CHO-K1 cells assessed as inhibition of forskolin-stimulated cAMP accumulation after 30 mins by ELISA; format: functional, cell-based
[17] = target: S1P3 receptor (sphingosine 1-phosphate receptor 3) (Homo sapiens, UniProt Q99500); experiment: Agonist activity at human S1P3 receptor expressed in CHO-K1 cells assessed as increase in S1P-stimulated calcium influx at 30 uM preincubated for 5 mins followed by S1P stimulation measured every 3 secs by fluorescence method relative to control; format: cell-based; details: CHO-K1 cells expressing human S1P3 receptor, read-out: max activation; method in brief: as §1
Sequence of S1P3 receptor (sphingosine 1-phosphate receptor 3) (Q99500 whole entry): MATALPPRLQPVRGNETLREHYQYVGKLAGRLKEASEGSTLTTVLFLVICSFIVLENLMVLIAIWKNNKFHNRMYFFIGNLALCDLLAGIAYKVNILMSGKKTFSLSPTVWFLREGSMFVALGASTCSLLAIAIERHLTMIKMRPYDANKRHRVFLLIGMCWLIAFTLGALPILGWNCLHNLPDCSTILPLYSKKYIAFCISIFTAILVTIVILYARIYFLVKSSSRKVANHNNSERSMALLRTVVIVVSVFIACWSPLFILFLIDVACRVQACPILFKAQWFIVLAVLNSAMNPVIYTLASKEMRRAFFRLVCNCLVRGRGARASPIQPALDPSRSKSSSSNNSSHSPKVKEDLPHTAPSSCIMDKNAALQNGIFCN

T1 sequence (P21453 whole entry): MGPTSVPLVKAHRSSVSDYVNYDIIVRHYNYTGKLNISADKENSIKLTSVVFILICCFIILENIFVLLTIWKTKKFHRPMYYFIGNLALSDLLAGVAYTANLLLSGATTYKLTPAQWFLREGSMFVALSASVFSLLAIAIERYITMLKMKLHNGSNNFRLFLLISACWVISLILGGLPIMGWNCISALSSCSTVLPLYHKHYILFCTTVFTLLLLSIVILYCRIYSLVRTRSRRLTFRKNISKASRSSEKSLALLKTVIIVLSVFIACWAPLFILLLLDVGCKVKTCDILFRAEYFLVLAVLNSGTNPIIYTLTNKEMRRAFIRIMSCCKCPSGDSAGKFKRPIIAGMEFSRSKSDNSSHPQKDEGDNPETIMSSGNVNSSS
Sequence of Sphingosine 1-phosphate receptor 3 (Q99500 whole entry): as the sequence (Q99500 whole entry) above
Sequence of Sphingosine 1-phosphate receptor 5 (Q9H228 whole entry): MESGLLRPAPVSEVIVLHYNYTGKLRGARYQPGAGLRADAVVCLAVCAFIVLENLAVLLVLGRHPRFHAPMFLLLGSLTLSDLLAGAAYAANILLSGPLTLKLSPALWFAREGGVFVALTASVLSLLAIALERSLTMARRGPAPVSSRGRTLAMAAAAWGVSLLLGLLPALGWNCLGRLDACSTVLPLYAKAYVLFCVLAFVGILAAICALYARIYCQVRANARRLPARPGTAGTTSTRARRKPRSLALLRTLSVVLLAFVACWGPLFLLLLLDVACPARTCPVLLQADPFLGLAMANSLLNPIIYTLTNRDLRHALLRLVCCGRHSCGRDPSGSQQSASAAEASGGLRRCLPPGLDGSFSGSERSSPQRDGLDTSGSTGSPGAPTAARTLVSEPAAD

Row | Ratio EC50 [1] | EC50 [2] [nM] | EC50 [3] [nM] | Structure (SMILES) | ED50 [4] [mg/kg] | also measured
1 | > 21000 | > 30000 | 1.4 | COc1cc(C)ccc1COc1ccc2c(c1)CCC(CN1CC(C(=O)O)C1)=C2C | > 0.1 | –
2 | > 6700 | > 30000 | 4.5 | CC1=C(CN2CC(C(=O)O)C2)CCc2cc(OCc3ccc(CC(C)C)cc3Cl)ccc21 | 0.19 | –
3 | > 12000 | > 30000 | 2.6 | CC1=C(CN2CC(C(=O)O)C2)CCc2cc(OCc3ccc(CC(C)C)cc3F)ccc21 | 0.073 | –
4 | 1300 | 4000 | 3 | COc1cc(COc2ccc3c(c2)CCC(CN2CC(C(=O)O)C2)=C3C)ccc1CC(C)C | 0.034 | –
5 | 1700 | – | – | CC1=C(CN2CC(C(=O)O)C2)CCc2cc(OCCCc3ccccc3)ccc21 | 0.4 | –
6 | > 52000 | > 30000 | 0.58 | CCc1ccc(COc2ccc3c(c2)CCC(CN2CC(C(=O)O)C2)=C3C)c(OC)c1 | 0.026 | ED50 [14]: 0.3 mg/kg
7 | > 6000 | > 30000 | 5 | CC1=C(CN2CC(C(=O)O)C2)CCc2cc(OCc3ccc(CC(C)C)cc3)ccc21 | 0.39 | Emax at 3 s, 30 µM [17]: < 50%
8 | > 3800 | > 30000 | 7.9 | CC1=C(CN2CC(C(=O)O)C2)CCc2cc(OCC3Cc4ccccc4C3)ccc21 | > 1 | –
9 | > 2300 | > 30000 | 13 | CC1=C(CN2CC(C(=O)O)C2)CCc2cc(OCc3ccc(CC(C)C)cc3C)ccc21 | 0.23 | –
10 | > 190 | > 10000 | 54 | CC1=C(CN2CC(C(=O)O)C2)CCc2cc(OCc3ccc4ccccc4c3)ccc21 | – | –

Second part, the molecule before the results:

Row | Structure (SMILES) | Ratio EC50 [1] | EC50 [2] [nM] | EC50 [3] [nM] | ED50 [4] [mg/kg] | also measured
11 | CC1=C(CN2CC(C(=O)O)C2)CCc2cc(OCCC3CCCc4ccccc43)ccc21 (configuration not stated) | > 310 | > 30000 | 97 | – | –
12 | CC1=C(CN2CC(C(=O)O)C2)CCc2cc(OCC3CCc4ccccc4C3)ccc21 (configuration not stated) | > 1600 | > 30000 | 19 | – | –
13 | [3H]C(C1=C(C)c2ccc(OCc3ccc(CCC)cc3OC)cc2CC1)N1CC(C(=O)O)C1 (configuration not stated) | – | – | – | – | fraction unbound at 10 min [5]: 0.023 to 0.028; fraction unbound at 10 min [6]: 0.029 to 0.032; fraction unbound at 10 min [7]: 0.027 to 0.029; remaining at 2 h [8]: 95.2%; remaining at 2 h [9]: 93.3%; fraction unbound at 10 min [10]: 0.018 to 0.023; remaining at 2 h [11]: 92.6%; fraction unbound at 10 min [12]: 0.029 to 0.038; remaining at 2 h [13]: 94.1%
14 | CCCc1ccc(COc2ccc3c(c2C)CCC(CN2CC(C(=O)O)C2)=C3C)c(OC)c1 | > 25000 | > 30000 | 1.2 | 0.032 | ED50 [14]: 0.072 mg/kg; EC50 [15]: 0.072 nM; EC50 [16]: 0.98 nM
15 | COc1cc(CC(C)C)ccc1COc1ccc2c(c1)CCC(CN1CC(C(=O)O)C1)=C2C | 9300 | 9300 | 1 | 0.0092 | ED50 [14]: 0.04 mg/kg
16 | CCCc1cc(OC)c(COc2ccc3c(c2)CCC(CN2CC(C(=O)O)C2)=C3C)cn1 | > 530 | > 30000 | 57 | > 0.1 | –
17 | CCCc1ccc(COc2ccc3c(c2)CCC(CN2CC(C(=O)O)C2)=C3C)c(OC)n1 | 12000 | 6800 | 0.58 | 0.011 | –
18 | CC1=C(CN2CC(C(=O)O)C2)CCc2cc(OCCC3CCc4ccccc43)ccc21 (configuration not stated) | > 3200 | 5500 | 1.7 | > 1 | –
19 | COc1cc(CC(C)(C)O)ccc1COc1ccc2c(c1)CCC(CN1CC(C(=O)O)C1)=C2C | > 4500 | > 30000 | 6.6 | 0.16 | –
20 | CCCCc1ccc(COc2ccc3c(c2)CCC(CN2CC(C(=O)O)C2)=C3C)c(OC)c1 | > 8600 | > 30000 | 3.5 | 0.09 | ED50 [14]: 0.18 mg/kg
21 | CCCc1ccc(COc2cc3c(cc2C)C(C)=C(CN2CC(C(=O)O)C2)CC3)c(OC)c1 | > 56 | > 30000 | 540 | – | –
22 | CCCc1ccc(COc2ccc3c(c2C)CCC(CN2CC(C(=O)O)C2)=C3C)c(OC)n1 | > 25000 | > 30000 | 1.2 | 0.017 | ED50 [14]: 0.048 mg/kg; EC50 [15]: 0.19 nM; EC50 [16]: 0.92 nM
